Test results as given in ChEMBL document CHEMBL4184147, “Polyphenolic Phytochemicals in Cancer Prevention and Therapy: Bioavailability versus Bioefficacy” (J Med Chem, 2017).
pIC50: −log10 of the molar value.

Legend:
NCI-H460 [1] = assay: Cytotoxicity against human NCI-H460 cells assessed as decrease in cell viability after 48 hrs by MTT assay; format: functional, cell-based; details: NCI-H460, 48 h
BXPC-3 [2] = assay: Cytotoxicity against human BxPC3 cells assessed as decrease in cell viability after 48 hrs by MTT assay; format: functional, cell-based; details: BXPC-3, 48 h
PANC-1 [3] = assay: Cytotoxicity against human PANC1 cells assessed as decrease in cell viability after 48 hrs by MTT assay; format: functional, cell-based; details: PANC-1, 48 h
[4] = Cytotoxicity against human MML1 cells assessed as decrease in cell viability after 48 hrs by MTT assay; format: functional, cell-based
SK-MEL-2 [5] = assay: Cytotoxicity against human SK-MEL-2 cells assessed as decrease in cell viability after 48 hrs by MTT assay; format: functional, cell-based; details: SK-MEL-2, 48 h
MDA-MB-231 [6] = assay: Cytotoxicity against human MDA-MB-231 cells assessed as cell viability at 34 uM after 48 hrs by MTT assay; format: functional; details: MDA-MB-231, 48 h, read-out: Activity
T47D [7] = assay: Cytotoxicity against human T47D cells assessed as cell viability at 34 uM after 48 hrs by MTT assay; format: functional; details: read-out: Activity
HT-29 [8] = assay: Cytotoxicity against human HT-29 cells assessed as cell viability at 34 uM after 48 hrs by MTT assay; format: functional; details: HT-29, 48 h, read-out: Activity
BXPC-3 [9] = assay: Cytotoxicity against human BxPC3 cells assessed as cell viability at 34 uM after 48 hrs by MTT assay; format: functional; details: BXPC-3, 48 h, read-out: Activity
PANC-1 [10] = assay: Cytotoxicity against human PANC1 cells assessed as cell viability at 34 uM after 48 hrs by MTT assay; format: functional; details: PANC-1, 48 h, read-out: Activity
[11] = Cytotoxicity against human MML1 cells assessed as cell viability at 34 uM after 48 hrs by MTT assay; format: functional; details: read-out: Activity
SK-MEL-2 [12] = assay: Cytotoxicity against human SK-MEL-2 cells assessed as cell viability at 34 uM after 48 hrs by MTT assay; format: functional; details: SK-MEL-2, 48 h, read-out: Activity
U-87 MG [13] = assay: Cytotoxicity against human U87 cells assessed as cell viability at 34 uM after 48 hrs by MTT assay; format: functional, U-87MG ATCC; details: read-out: Activity
LN-229 [14] = assay: Cytotoxicity against human LN229 cells assessed as cell viability at 34 uM after 48 hrs by MTT assay; format: functional; details: LN-229, 48 h, read-out: Activity
[15] = Cmax in mouse at 10 mg/kg, iv by LC-MS/MS method; format: ADME, organism-based; parameters: dose 10 mg/kg, route intravenous; details: in vivo
How it was run: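 Mouse iv dosing used polyphenol dissolved in DMSO:ethanol (2:1), with total injected volume never above 30 μL. Plasma levels were measured by previously described methods.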

[16] = Tmax in mouse at 10 mg/kg, iv by LC-MS/MS method; format: ADME, organism-based; details: in vivo
How it was run: (§1)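 For IV dosing, compound dissolved in DMSO:ethanol (2:1), total volume no more than 30 μL. For oral dosing, compound given in a self-microemulsifying delivery system (60% surfactant, emulsifier OP:Cremophor EL 1:1; 30% PEG 400; 10% ethyl oleate), total volume no more than 100 μL. Plasma levels measured by previously described methods.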

[17] = Plasma concentration in mouse at 100 mg/kg, po at 60 mins by LC-MS/MS method; format: ADME, organism-based; how it was run: as §1
[18] = Plasma concentration in mouse at 10 mg/kg, iv at 60 mins by LC-MS/MS method; format: ADME, organism-based; how it was run: as §1
[19] = Cmax in mouse at 100 mg/kg, po by HPLC method; format: ADME, organism-based; parameters: dose 100 mg/kg, route oral; details: in vivo
How it was run: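 For oral dosing, polyphenol was dissolved in a self-microemulsifying delivery system: 60% surfactant (emulsifier OP:Cremophor EL 1:1), 30% cosurfactant (PEG 400) and 10% oil (ethyl oleate). Total volume given was never above 100 μL. Plasma levels were quantified by previously described methods.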

[20] = Tmax in mouse at 100 mg/kg, po by HPLC method; format: ADME, organism-based; details: in vivo
How it was run: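 Given orally in a self-microemulsifying delivery system (60% surfactant, emulsifier OP:Cremophor EL 1:1; 30% PEG 400 cosurfactant; 10% ethyl oleate oil), total volume no more than 100 μL. Plasma levels measured by previously described methods.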

A-375 = assay: Cytotoxicity against human A375 cells assessed as decrease in cell viability at 20 uM after 48 hrs by SRB method relative to control; format: functional
A549 [21] = assay: Cytotoxicity against human A549 cells assessed as decrease in cell viability at 20 uM after 48 hrs by SRB method relative to control; format: functional
HT-29 [22] = assay: Cytotoxicity against human HT-29 cells assessed as decrease in cell viability at 20 uM after 48 hrs by SRB method relative to control; format: functional
MCF7 = assay: Cytotoxicity against human MCF7 cells assessed as decrease in cell viability at 20 uM after 48 hrs by SRB method relative to control; format: functional
[23] = Plasma concentration in mouse at 10 mg/kg, iv at 120 mins by LC-MS/MS method; format: ADME, organism-based; how it was run: as §1
A549 [24] = assay: Cytotoxicity against human A549 cells assessed as cell viability at 34 uM after 48 hrs by trypan blue exclusion and LDH release; details: A549, 48 h
U-87 MG [25] = assay: Cytotoxicity against human U87 cells assessed as decrease in cell viability after 48 hrs by trypan blue exclusion and LDH release
T47D [26] = assay: Cytotoxicity against human T47D cells assessed as decrease in cell viability after 48 hrs by trypan blue exclusion and LDH release
A549 [27] = assay: Cytotoxicity against human A549 cells assessed as decrease in cell viability after 48 hrs by trypan blue exclusion and LDH release; details: A549, 48 h
COLO 201 [28] = assay: Cytotoxicity against human COLO201 cells assessed as cell viability at 34 uM after 48 hrs by trypan blue exclusion and LDH release; details: COLO 201, 48 h
HT-29 [29] = assay: Cytotoxicity against human HT-29 cells assessed as decrease in cell viability after 48 hrs by trypan blue exclusion and LDH release; details: HT-29, 48 h
LN-229 [30] = assay: Cytotoxicity against human LN229 cells assessed as decrease in cell viability after 48 hrs by trypan blue exclusion and LDH release; details: LN-229, 48 h
NCI-H460 [31] = assay: Cytotoxicity against human NCI-H460 cells assessed as cell viability at 34 uM after 48 hrs by trypan blue exclusion and LDH release; details: NCI-H460, 48 h
COLO 201 [32] = assay: Cytotoxicity against human COLO201 cells assessed as decrease in cell viability after 48 hrs by trypan blue exclusion and LDH release; details: COLO 201, 48 h
MDA-MB-231 [33] = assay: Cytotoxicity against human MDA-MB-231 cells assessed as decrease in cell viability after 48 hrs by trypan blue exclusion and LDH release; details: MDA-MB-231, 48 h

## COc1cc(/C=C/c2ccc(O)cc2)cc(OC)c1 [PTEROSTILBENE]
NCI-H460 [1]
  pIC50: 4.77
BXPC-3 [2]
  pIC50: 4.51
PANC-1 [3]
  pIC50: 4.30
[4]
  pIC50: 4.77
SK-MEL-2 [5]
  pIC50: 4.77
MDA-MB-231 [6]
  viability at 34 µM: 90%
T47D [7]
  viability at 34 µM: 91%
HT-29 [8]
  viability at 34 µM: 96%
BXPC-3 [9]
  viability at 34 µM: 97%
PANC-1 [10]
  viability at 34 µM: 94%
[11]
  viability at 34 µM: 87%
SK-MEL-2 [12]
  viability at 34 µM: 85%
U-87 MG [13]
  viability at 34 µM: 103%
LN-229 [14]
  viability at 34 µM: 98%
[15]
  Cmax: 67 µM
[16]
  Tmax: 5 min
[17]
  concentration at 1 h: < 1 µM
[18]
  concentration at 1 h: 15 µM
[19]
  Cmax: 25 µM
[20]
  Tmax: 10 min
A-375
  Activity: 30%
A549 [21]
  Activity: 40%
HT-29 [22]
  Activity: 10%
MCF7
  Activity: 25%
[23]
  concentration at 2 h: < 1 µM
A549 [24]
  viability at 34 µM: 81%
U-87 MG [25]
  pIC50: 4.47
T47D [26]
  pIC50: 4.46
A549 [27]
  pIC50: 4.59
COLO 201 [28]
  viability at 34 µM: 95%
HT-29 [29]
  pIC50: 4.55
LN-229 [30]
  pIC50: 4.85
NCI-H460 [31]
  viability at 34 µM: 83%
COLO 201 [32]
  pIC50: 4.54
MDA-MB-231 [33]
  pIC50: 4.20
